Results published in the EternaBench riboswitch data.

Test system: MS2 coat protein
Assay: apparent Kd, MS2 coat protein; higher = weaker binding; RNA-MaP array
How it was run: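 Sequenced DNA templates on an Illumina sequencing chip were transcribed into the designed RNAs. These were incubated at room temperature in Tris-HCl pH 7.5 buffer containing KCl, MgCl2, BSA, DTT, tRNA and Tween20 with fluorescently labeled MS2 coat protein at 1.5 nM to 3 μM, with or without input ligand. Apparent Kd is the median of binding-curve fits per cluster, and designs with fewer than 10 clusters measured were excluded.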

[1] = designed as: ON switch for flavin mononucleotide, no ligand
[2] = ligand present: flavin mononucleotide, designed as: ON switch for flavin mononucleotide
[3] = designed as: OFF switch for flavin mononucleotide, no ligand
[4] = ligand present: flavin mononucleotide, designed as: OFF switch for flavin mononucleotide

| Sequence | apparent Kd [1] | apparent Kd [2] | apparent Kd [3] | apparent Kd [4] | also measured |
| --- | --- | --- | --- | --- | --- |
| UCGGUUUGUGCAGGAUAUGCUUACACCCUAGAGGCAGAAGGGCAUAUCACAUGAGGAUCACCCAUGUACAAUCGUCCAAGGGCA | 0.0298 µM | 0.0234 µM |  |  |  |
| AGAAGGGACGAGAAGGUACGAUCGAGUAAACUAUGAUAUGGGCACAUGAGGAUCACCCAUGUAUGUAAGGAUAUCGCAUCUCCA | 0.0505 µM | 0.0411 µM |  |  |  |
| AGAACCCAGUAAGGAUAUGAUGAGUCUAUACAACAUGAGGAUCACCCAUGUCCGAGGAAACUAGAUCAGAAGGUACAAGAAAAG | 0.0738 µM | 0.0176 µM |  |  |  |
| CAGGUUCGUACAGGAUAUGGUUACAUGAGGAUCACCCAUGUGCGGUGAGCUGAUUAGUGCACAGUCCAGAAGGGUAGGAUAACA | 0.852 µM | 0.684 µM |  |  |  |
| GGAGUUCUAGGAUAUAAUUCGUGGUACAUGAGGAUCACCCAUGUCGCUGAUGCAUCGCCUUUAGAAGGAGAGAUCU |  |  | 0.00903 µM | 0.00949 µM |  |
| UUCAUUUUCUAGGAUAUGUACCAGAAAAUAGUUACAGAAGGAGAGACAUGAGGAUCACCCAUGUUGGCAACAGC |  |  | 0.0107 µM | 0.0116 µM |  |
| AGAUUUGCAGGAUAUACCGGUACAAACAUGAGGAUCACCCAUGUAACGCAUGGUCAGUGAGUAGAAGGGCACGUAG |  |  | 0.0314 µM | 0.024 µM |  |
| ACUCAUGCAAAGGAUAUAACAGUUACAGACUGAUUAGAAGGUUGGACAUGAGGAUCACCCAUGUACGACGCGGU |  |  | 0.00913 µM | 0.0284 µM |  |
| CGCCCUAAAGAUAAGGAUAUUCAGUUAGUAACAUGAGGAUCACCCAUGUGCACAUUUCACUUGAUGAAGAAGGUAUCUGGAACAUU | 0.00827 µM | 0.0061 µM |  |  |  |
| UAGUAUGGCACAGGAUAUACAAUUAAUAUGCGGGUAGAAGGGUGGUAUCGACAUGAGGAUCACCCAUGUUAGGAAGAAACACAC | 0.134 µM | 0.0782 µM |  |  |  |
| AACAGACGAGACGAUACCAGUCUCUUAGCGCACAUGAGGAUCACCCAUGUUGGCAAGCUCGACCCUUGGCAGCGUACCUUUGAUC |  |  |  |  | apparent Kd (designed as: ON switch for theophylline, no ligand): 0.0244 µM; apparent Kd (ligand present: theophylline, designed as: ON switch for theophylline): 0.014 µM |
| CGUGAUCGCAGAAAGGAUAUUUGGCCUGUAACAUGAGGAUCACCCAUGUUCAAAUGUGACUUACUAAAGAAGGUUCGAAGAUCCAA | 0.00723 µM | 0.00711 µM |  |  |  |
| GCUGCCUGGACAUGAGGAUCACCCAUGUGGACAAUACUGGCUUAGGAUAUUUGAUUGAAGUUUGGAAAGAAGGAAGCAUACAGC |  |  | 0.00917 µM | 0.00814 µM |  |
| AACAGAAGACAGGAUAUUACUUAACCAGUAUUGUAAGAAGGGUCGACAUGAGGAUCACCCAUGUGAUCAUACUG |  |  | 0.0488 µM | 0.047 µM |  |
| ACAUGAGGAUCACCCAUGUAAACAAGGUUGGAGACCCGCAAUGAGGAUAUCAUAAAGAAACCCAAUGAGAAGGCAUGAUCACAA | 0.0223 µM | 0.0173 µM |  |  |  |
| CGAGUCUUAUAGAAGGUAGACAUGAGGAUCACCCAUGUACUGGCAACGAAUAGUCGUAGUACACCUAAGGAUAUAUGGGAUGAG | 0.0747 µM | 0.0523 µM |  |  |  |
| GCGAGGAGGCAGAAGGACUAAAACACGCUACAAGUAGGAUAUGCAUCCUGCACACAUGAGGAUCACCCAUGUAGAUCCUAUCGC |  |  | 0.078 µM | 0.151 µM |  |
| GACUACAUAGUCAGGAUAUGUGAUUAAUAAUAUCAACAGAAGGGACAUGAGGAUCACCCAUGUGUGCGAGUGGA |  |  | 0.0145 µM | 0.0332 µM |  |
| GCGGUACAUGAGGAUCACCCAUGUGAUUUAACAGGUUUCAUCAGAAGGACUCACGGUUUGCGACAGUAGGAUAUGAAGGGUAAG | 0.0346 µM | 0.0246 µM |  |  |  |
| CGUAUACAUGAGGAUCACCCAUGUACUCCCGUGUAAGGCGAGAAGGAUAUGUUCCCGGCUACUUAACAGAAGGUCUUGGCGCUU |  |  | 0.0149 µM | 0.0112 µM |  |
| GCAGGACAUGAGGAUCACCCAUGUGAUACUAUGACAGGAUAUGAUUGAAAACUUACUAGAACAGAAGGGUCGUGUA | 0.0943 µM | 0.0345 µM |  |  |  |
| CAGUUACUGUAGAAGGAUAUCAUUAAUACGGAUAUAGGAUAUACUCCGGGUGGAAUCGUGAACAUGAGGAUCACCCAUGUUUCG |  |  | 0.0102 µM | 0.0086 µM |  |
| CUUCUUCGUGCAGGAUAUAAGGGAACACGAUGACAUGAGGAUCACCCAUGUUCUAUAAGCAGGCUUUAGAAGGGCAUUUUGGAU | 0.0271 µM | 0.0201 µM |  |  |  |
